ChEMBL document CHEMBL4196176, “Structure-Based Design of MptpB Inhibitors That Reduce Multidrug-Resistant Mycobacterium tuberculosis Survival and Infection Burden in Vivo” (J Med Chem, 2018)
Active and inactive are the calls of the source. The rule behind the calls is not given here.

Key:
Cavia porcellus [1] = assay: Half life in Dunkin Hartley guinea pig at 3.5 mg/kg, po; assay type: ADME, organism-based; details: in vivo, BLD = below limit of detection
Cavia porcellus [2] = assay: Oral bioavailability in Dunkin Hartley guinea pig at 3.5 mg/kg; assay type: ADME, organism-based; details: in vivo
Cavia porcellus [3] = assay: Half life in Dunkin Hartley guinea pig at 1.25 mg/kg, ip; assay type: ADME, organism-based; details: in vivo
[4] = biological target: Dual specificity protein phosphatase 3 (Homo sapiens, UniProt P51452); assay: Inhibition of human VHR using pNPP as substrate preincubated for 15 mins followed by substrate addition and measured after 15 mins
Chain of Dual specificity protein phosphatase 3 (P51452 whole entry, the tested form may be a part): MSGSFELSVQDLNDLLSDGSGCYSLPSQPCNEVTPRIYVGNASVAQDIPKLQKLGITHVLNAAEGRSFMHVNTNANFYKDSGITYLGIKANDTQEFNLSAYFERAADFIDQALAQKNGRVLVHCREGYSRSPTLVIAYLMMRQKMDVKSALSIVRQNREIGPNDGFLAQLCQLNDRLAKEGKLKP
In short: (§1)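 His-tagged MptpA/MptpB expressed in E. coli BL21(DE3); VHR and hPTP1B purified as GST fusions with the tag cleaved. 0.5 μg protein in Tris/BisTris/acetate buffer (pH 7 MptpB, 6.5 MptpA, 6 hPTP1B, 5 VHR) with compound at 0–250 μM, 15 min at room temperature. pNPP added to 0.35 mM for 15 min, quenched with NaOH, read at 405 nm against a pNP curve. No-enzyme blanks.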

Cavia porcellus [5] = assay: AUCinfinity in Dunkin Hartley guinea pig at 3.5 mg/kg, po; assay type: ADME, organism-based; set-up: dose 3.5 mg/kg, route oral, time infinity; details: in vivo, BLD = below limit of detection
Cavia porcellus [6] = assay: Cmax in Dunkin Hartley guinea pig at 3.5 mg/kg, po after 0.25 hrs post dose; assay type: ADME, organism-based; set-up: dose 3.5 mg/kg, route oral; details: in vivo, BLD = below limit of detection
[7] = Inhibition of Mycobacterium tuberculosis H37Rv His-tagged ptpA expressed in Escherichia coli BL21(DE3) using pNPP as substrate preincubated for 15 mins followed by substrate addition and measured after 15 mins; in short: as §1
Cavia porcellus [8] = assay: Cmax in Dunkin Hartley guinea pig at 1.25 mg/kg, ip after 0.5 hrs post dose; assay type: ADME, organism-based; set-up: dose 1.25 mg/kg, route intraperitoneal; details: in vivo
[9] = biological target: T1, Tyrosine-protein phosphatase non-receptor type 1 (Homo sapiens, UniProt P18031); assay: Inhibition of human PTP1B using pNPP as substrate preincubated for 15 mins followed by substrate addition and measured after 15 mins
T1 sequence (P18031 whole entry): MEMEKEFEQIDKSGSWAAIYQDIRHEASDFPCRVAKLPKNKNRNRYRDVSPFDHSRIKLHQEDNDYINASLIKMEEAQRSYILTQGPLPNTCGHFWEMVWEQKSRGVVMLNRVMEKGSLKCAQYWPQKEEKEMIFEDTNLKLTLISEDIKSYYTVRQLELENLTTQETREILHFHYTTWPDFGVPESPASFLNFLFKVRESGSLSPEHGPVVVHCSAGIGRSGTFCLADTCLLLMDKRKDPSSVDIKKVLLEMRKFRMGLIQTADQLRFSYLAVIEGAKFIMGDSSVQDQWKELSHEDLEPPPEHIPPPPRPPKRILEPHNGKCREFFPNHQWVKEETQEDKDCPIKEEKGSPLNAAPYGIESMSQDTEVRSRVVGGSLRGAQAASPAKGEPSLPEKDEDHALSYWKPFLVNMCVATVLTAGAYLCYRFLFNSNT

Cavia porcellus [10] = assay: AUCinfinity in Dunkin Hartley guinea pig at 1.25 mg/kg, ip; assay type: ADME, organism-based; set-up: dose 1.25 mg/kg, time infinity, route intraperitoneal; details: in vivo
[11] = biological target: T2, Phosphotyrosine protein phosphatase (Mycobacterium tuberculosis, UniProt A0A045ISB3); assay: Inhibition of Mycobacterium tuberculosis H37Rv His-tagged ptpB expressed in Escherichia coli BL21(DE3) using pNPP as substrate preincubated for 15 mins followed by substrate addition and measured after 15 mins
T2 sequence (A0A045ISB3 whole entry): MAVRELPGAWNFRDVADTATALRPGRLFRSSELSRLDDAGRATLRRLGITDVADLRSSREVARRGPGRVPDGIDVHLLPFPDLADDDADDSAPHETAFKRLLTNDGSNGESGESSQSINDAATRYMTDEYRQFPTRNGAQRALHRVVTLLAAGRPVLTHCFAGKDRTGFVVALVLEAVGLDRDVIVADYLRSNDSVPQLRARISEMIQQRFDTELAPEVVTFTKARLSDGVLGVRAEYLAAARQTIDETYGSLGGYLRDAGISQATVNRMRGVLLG

J774.A1 = assay: Cytotoxicity against mouse J774A.1 cells assessed as reduction in cell viability at 50 to 150 uM after 24 hrs by MTT assay; assay type: cell-based; details: j774.a1, 24 h
In short: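 MTT viability assay in J774A.1 cells seeded at 6 × 10^3/well and adhered overnight. Inhibitor in DMSO or DMSO only added for 24 h. MTT (5 mg/mL in PBS) added for 4 h, formazan dissolved in DMSO with Sorensen's glycine buffer, absorbance read at 570 nm.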

[12] = biological target: T3, Phosphotyrosine protein phosphatase (Mycobacterium tuberculosis) (UniProt A0A045ISB3); assay: Inhibition of Mycobacterium tuberculosis H37Rv ATCC 35837 ptpB infected in human THP1 cells assessed as reduction in intracellular bacterial burden at 10 to 80 uM after 72 hrs post infection relative to DMSO-treated control; assay type: cell-based
T3 sequence (whole entry): T2 sequence (A0A045ISB3 whole entry)
In short: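 PMA-differentiated THP1 cells (1 × 10^6/well, RPMI with 10% FBS and 4 mM L-glutamine) received inhibitor in DMSO, then thawed M. tuberculosis at MOI 1:1. Washed after 3 h; medium and inhibitor renewed at 24 h. At 72 h, lysed in 0.05% SDS; 10-fold dilutions plated in duplicate on 7H10, CFU counted after 3 weeks at 37 °C; triplicate experiments.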

Cavia porcellus [13] = assay: Half life in Dunkin Hartley guinea pig at 5 mg/kg, po; assay type: ADME, organism-based; details: in vivo, BLD = below limit of detection
Cavia porcellus [14] = assay: Cmax in Dunkin Hartley guinea pig at 5 mg/kg, po after 0.25 hrs post dose; assay type: ADME, organism-based; set-up: dose 5 mg/kg, route oral; details: in vivo, BLD = below limit of detection
Cavia porcellus [15] = assay: AUCinfinity in Dunkin Hartley guinea pig at 5 mg/kg, po; assay type: ADME, organism-based; set-up: dose 5 mg/kg, time infinity, route oral; details: in vivo, BLD = below limit of detection
Cavia porcellus [16] = assay: AUCinfinity in Dunkin Hartley guinea pig at 2.5 mg/kg, ip; assay type: ADME, organism-based; set-up: dose 2.5 mg/kg, time infinity, route intraperitoneal; details: in vivo
Cavia porcellus [17] = assay: Oral bioavailability in Dunkin Hartley guinea pig at 5 mg/kg; assay type: ADME, organism-based; details: in vivo
Cavia porcellus [18] = assay: Half life in Dunkin Hartley guinea pig at 2.5 mg/kg, ip; assay type: ADME, organism-based; details: in vivo
Cavia porcellus [19] = assay: Cmax in Dunkin Hartley guinea pig at 2.5 mg/kg, ip after 0.5 hrs post dose; assay type: ADME, organism-based; set-up: dose 2.5 mg/kg, route intraperitoneal; details: in vivo

## O=C(O)c1noc(-c2ccccc2)c1-c1cccc(-c2cc(Cl)cc(Cl)c2)c1
Cavia porcellus [1]
  t1/2: Bld
Cavia porcellus [2]
  F: < 13%
Cavia porcellus [3]
  t1/2: 1.3 h
[4]
  IC50: 12.3 µM
Cavia porcellus [5]
  AUC: Bld
Cavia porcellus [6]
  Cmax: Bld
[7]
  IC50: 6.5 µM
Cavia porcellus [8]
  Cmax: 746 ng/mL
[9]
  IC50: 48 µM
Cavia porcellus [10]
  AUC: 1742 ng·h/mL

## O=C(O)c1cc(-c2ccccc2)on1
[11]
  IC50: > 500 µM

## O=C(O)c1noc(-c2ccccc2)c1-c1cccc(-c2ccc(O)cc2)c1
J774.A1
  Activity: Non-Toxic
[4]
  IC50: 54 µM
[11]
  IC50: 2.8 µM
[7]
  IC50: 74 µM
[9]
  IC50: > 100 µM

## COC(=O)c1c(O)cccc1OC/C=C/c1cccc(-c2cc(C(=O)O)no2)c1 [ISOXAZOLECARBOXYLIC ACID]
[11]
  IC50: 7 µM
[12]
  inhibition: Active

## O=C(O)c1noc(-c2ccccc2)c1-c1cccc(-c2cc(Cl)c(O)c(Cl)c2)c1
J774.A1
  Activity: Non-Toxic
Cavia porcellus [13]
  t1/2: Bld
[4]
  IC50: 10.5 µM
Cavia porcellus [14]
  Cmax: Bld
Cavia porcellus [15]
  AUC: Bld
Cavia porcellus [16]
  AUC: 4968 ng·h/mL
[7]
  IC50: 33.7 µM
[9]
  IC50: 127 µM
Cavia porcellus [17]
  F: < 4%
Cavia porcellus [18]
  t1/2: 0.7 h
Cavia porcellus [19]
  Cmax: 3714 ng/mL

## O=C(O)c1noc(-c2ccccc2)c1-c1cccc(-c2cccc(O)c2)c1
[4]
  IC50: 59 µM
[7]
  IC50: 95 µM
[9]
  IC50: > 100 µM

## Cc1cc(-c2cccc(-c3c(C(=O)O)noc3-c3ccccc3)c2)cc(C)c1O
Cavia porcellus [13]
  t1/2: Bld
[4]
  IC50: 23.2 µM
Cavia porcellus [14]
  Cmax: Bld
Cavia porcellus [15]
  AUC: Bld
Cavia porcellus [16]
  AUC: 399 ng·h/mL
[7]
  IC50: 36 µM
[9]
  IC50: > 100 µM
Cavia porcellus [17]
  F: < 2.5%
Cavia porcellus [18]
  t1/2: 1.4 h
Cavia porcellus [19]
  Cmax: 197 ng/mL
